Publication PMC3993932 (Molecular Pharmaceutics, 2014)

Columns and labels:
[1] = Pharmacokinetic study in mice bearing BxPC-3 xenografts; format: in vivo
In short: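 Female nude mice carried BxPC-3 subcutaneous xenografts of 100–300 mm3 (3 per group). Mice received iv 25 mg/kg parent-drug equivalent as free drug in PBS, free prodrug in Tween 80/ethanol:PBS (1:4), or micelles. Retro-orbital blood was taken at 3–90 min. Samples were quenched with acetic acid, precipitated with acetonitrile, and analyzed by HPLC with internal standards for prodrug, parent and deaminated metabolite. t1/2, CLT and Vd,ss came from noncompartmental analysis.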

[2] = test system: tumor cells with wild-type hENT1 and deoxycytidine kinase; conditions: cell culture, tumor cells with wild-type hENT1 and deoxycytidine kinase ref 36; cited from earlier work
[3] = test system: cytidine deaminase and cathepsin B; format: in vitro ADME, human; conditions: by 1 h; cathepsin B 5 U/mL, cytidine deaminase 15 μg/mL, pH 6.5, 37 °C
[4] = Body weight of treated mice in the efficacy study; format: in vivo; conditions: iv 10 mg/kg gemcitabine equivalent twice weekly for 2 weeks
In short: (§1)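 Female athymic nude mice (nu/nu, 5–6 weeks) received subcutaneous BxPC-3 cells (2 × 10^6 in matrigel/RPMI) in each flank. At 50–100 mm3, mice were randomized to untreated, free parent drug in PBS, or micellar prodrug groups (4 per group). Dosing was iv 10 mg/kg parent-drug equivalent on days 0, 3, 7 and 10. Tumor volume was measured by caliper as 1/2 × length × width², and body weight was tracked. Groups were compared by t-test.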

[5] = test system: human pancreatic cancer BxPC-3 cells; assay: Cell proliferation assay; format: cell-based; conditions: BXPC-3, 72 h
In short: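 BxPC-3 cells were grown in RPMI with 10% FBS and penicillin/streptomycin at 37 °C under 5% CO2, then seeded in 96-well plates. Stocks were 1 mM (parent drug in PBS, prodrug in DMSO). Cells were exposed to 10–150 nM free or micellar test compound for 72 h. They were then fixed with 1% glutaraldehyde, stained with 0.1% crystal violet and dissolved in 10% acetic acid, with absorbance read at 595 nm. Viability was expressed as % of untreated wells.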

[6] = In vitro release study by dialysis method; format: physicochemical
In short: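 Micelles, free parent drug, or free prodrug were placed in a 20 kDa MWCO dialysis cassette against 500 mL PBS (20 mM, pH 7.4) at 37 °C. The sink was refreshed at each sampling. Free prodrug was taken from a 6 mM Tween 80/ethanol (1:4) stock and diluted in HEPES saline to a final 100 μM. Cassette contents were sampled over time and quantified by HPLC. Ct/C0 = e^–kt was fitted by nonlinear regression, and t1/2 = 0.693/k.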

[7] = test system: BxPC-3 xenografts; assay: Antitumor efficacy study in mice bearing BxPC-3 xenografts; format: in vivo; conditions: iv 10 mg/kg gemcitabine equivalent on days 0, 3, 7, 10
In short: as §1

[8] = female, athymic nude (nu/nu), mouse, plasma, iv, 25 mg/kg

`Nc1ccn([C@@H]2O[C@H](CO)[C@@H](O)C2(F)F)c(=O)n1` [gemcitabine, 2′,2′-difluorocytidine] gave an AUC [1, 8] of 18.8 µM·h, a Vd [1, 8] of 1.06 ± 0.132 L/kg and a CLT of gemcitabine ([1]; plasma gemcitabine, iv 25 mg/kg, mice) of 84.0 ± 4.0 mL/kg/min. For the same compound, the EC50 [2] was “low nanomolar range”, the “conversion to dFdU” value [3] was 80% and the “body weight / overt toxicity” value [4] was “no overt toxicity”. The EC50 [5] was 25 nM, the “release half-life (t1/2,release)” value ([6]; dialysis) was “about 15 min” and the “t1/2,release” value ([6]; dialysis 20 kDa MWCO, PBS pH 7.4, 37 °C, 0.693/k) was 14.4 min. For the same compound, the release rate constant ([6]; dialysis 20 kDa MWCO, PBS pH 7.4, 37 °C, free GemC18 in Tween 80/ethanol) was 2.920 h^–1 and the “effect on tumor growth” value [7] was “unable to arrest the tumor growth”.
